{"source": "ChEMBL document CHEMBL4422650", "about": "“Design and synthesis of biotinylated cardiac glycosides for probing Nur77 protein inducting pathway” (Bioorg Med Chem Lett, 2019)", "key": {"[1]": {"assay": "Cytotoxicity against human NIH-H460 cells assessed as cell viability at 50 nM after 48 hrs by MTT assay relative to control"}, "[2]": {"organism": "Homo sapiens", "assay": "Induction of Nur77 expression in human NIH-H460 cells AT 20 nM after 3 hrs by Western blot analysis", "assay_type": "functional, cell-based", "in_short": "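NIH-H460 cancer cells were exposed to probes at 20 nM for 3 h. Nur77 protein was detected by western blotting with an anti-Nur77 antibody. DMSO served as the blank, and the underivatized biotin linker hydrazides were the negative controls.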"}, "[3]": {"target": "Streptavidin (Streptomyces avidinii) (UniProt P22629)", "sequence (P22629 whole entry)": "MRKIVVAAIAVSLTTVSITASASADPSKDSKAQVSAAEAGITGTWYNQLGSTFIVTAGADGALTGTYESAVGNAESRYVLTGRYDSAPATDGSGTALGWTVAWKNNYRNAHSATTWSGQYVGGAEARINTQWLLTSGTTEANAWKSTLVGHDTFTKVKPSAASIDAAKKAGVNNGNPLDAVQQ", "assay": "Binding affinity to Streptomyces avidinii streptavidin at 1 mM after 2 hrs by HABA dye-based UV-vis spectroscopic analysis"}}, "note": "The source made the active and inactive calls. The rule behind the calls is not given here."}
{"smiles": "C[C@H]1O[C@@H](O[C@H]2CC[C@]3(/C=N/NC(=O)CCCC[C@@H]4SC[C@@H]5NC(=O)N[C@@H]54)[C@H]4C[C@@H](O)[C@]5(C)[C@@H](C6=CC(=O)OC6)CC[C@]5(O)[C@@H]4CC[C@]3(O)C2)[C@H](O)[C@H](O)[C@H]1O", "values": [{"measurement": "viability at 48 h, 0.05 µM", "setting": "[1]", "value": "> 90", "unit": "%"}]}
{"smiles": "C[C@H]1O[C@@H](O[C@H]2CC[C@]3(/C=N/NC(=O)COCCOCCNC(=O)CCCC[C@@H]4SC[C@@H]5NC(=O)N[C@@H]54)[C@H]4C[C@@H](O)[C@]5(C)[C@@H](C6=CC(=O)OC6)CC[C@]5(O)[C@@H]4CC[C@]3(O)C2)[C@H](O)[C@H](O)[C@H]1O", "values": [{"measurement": "Activity", "setting": "[2]", "value": "Active"}, {"measurement": "viability at 48 h, 0.05 µM", "setting": "[1]", "value": "> 90", "unit": "%"}]}
{"smiles": "C[C@@H]1O[C@@H](O[C@H]2CC[C@]3(/C=N/NC(=O)COCCNC(=O)CCCC[C@@H]4SC[C@@H]5NC(=O)N[C@@H]54)[C@H]4C[C@@H](O)[C@]5(C)[C@@H](C6=CC(=O)OC6)CC[C@]5(O)[C@@H]4CC[C@]3(O)C2)[C@H](O)[C@H](O)[C@H]1O", "values": [{"measurement": "viability at 48 h, 0.05 µM", "setting": "[1]", "value": "> 90", "unit": "%"}]}
{"smiles": "C[C@H]1O[C@@H](O[C@H]2CC[C@]3(/C=N/NC(=O)CCCCCNC(=O)CCCC[C@@H]4SC[C@@H]5NC(=O)N[C@@H]54)[C@H]4C[C@@H](O)[C@]5(C)[C@@H](C6=CC(=O)OC6)CC[C@]5(O)[C@@H]4CC[C@]3(O)C2)[C@H](O)[C@H](O)[C@H]1O", "values": [{"measurement": "Activity", "setting": "[2]", "value": "Active"}, {"measurement": "viability at 48 h, 0.05 µM", "setting": "[1]", "value": "> 90", "unit": "%"}]}
{"smiles": "C[C@@H]1O[C@@H](O[C@H]2CC[C@]3(C=O)[C@H]4C[C@@H](O)[C@]5(C)[C@@H](C6=CC(=O)OC6)CC[C@]5(O)[C@@H]4CC[C@]3(O)C2)[C@H](O)[C@H](O)[C@H]1O", "values": [{"measurement": "Activity", "setting": "[2]", "value": "Active"}]}
{"smiles": "C[C@H]1O[C@@H](O[C@H]2CC[C@]3(/C=N/NC(=O)COCCNC(=O)CCCC[C@@H]4SC[C@@H]5NC(=O)N[C@@H]54)[C@H]4C[C@@H](O)[C@]5(C)[C@@H](C6=CC(=O)OC6)CC[C@]5(O)[C@@H]4CC[C@]3(O)C2)[C@H](O)[C@H](O)[C@H]1O", "values": [{"measurement": "Activity", "setting": "[2]", "value": "Active"}, {"measurement": "viability at 48 h, 0.05 µM", "setting": "[1]", "value": "> 90", "unit": "%"}]}
{"smiles": "C[C@@H]1O[C@@H](O[C@H]2CC[C@]3(/C=N/NC(=O)COCCOCCNC(=O)CCCC[C@@H]4SC[C@@H]5NC(=O)N[C@@H]54)[C@H]4C[C@@H](O)[C@]5(C)[C@@H](C6=CC(=O)OC6)CC[C@]5(O)[C@@H]4CC[C@]3(O)C2)[C@H](O)[C@H](O)[C@H]1O", "values": [{"measurement": "Activity", "setting": "[2]", "value": "Active"}, {"measurement": "viability at 48 h, 0.05 µM", "setting": "[1]", "value": "> 90", "unit": "%"}]}
{"smiles": "C[C@H]1O[C@@H](O[C@H]2CC[C@]3(/C=N/NC(=O)CCCCCCCNC(=O)CCCC[C@@H]4SC[C@@H]5NC(=O)N[C@@H]54)[C@H]4C[C@@H](O)[C@]5(C)[C@@H](C6=CC(=O)OC6)CC[C@]5(O)[C@@H]4CC[C@]3(O)C2)[C@H](O)[C@H](O)[C@H]1O", "values": [{"measurement": "Activity", "setting": "[2]", "value": "Active"}, {"measurement": "Activity", "setting": "[3]", "value": "Active"}, {"measurement": "viability at 48 h, 0.05 µM", "setting": "[1]", "value": "> 90", "unit": "%"}]}
{"smiles": "C[C@@H]1O[C@@H](O[C@H]2CC[C@]3(/C=N/NC(=O)CNC(=O)CCCC[C@@H]4SC[C@@H]5NC(=O)N[C@@H]54)[C@H]4C[C@@H](O)[C@]5(C)[C@@H](C6=CC(=O)OC6)CC[C@]5(O)[C@@H]4CC[C@]3(O)C2)[C@H](O)[C@H](O)[C@H]1O", "values": [{"measurement": "Activity", "setting": "[2]", "value": "Active"}, {"measurement": "viability at 48 h, 0.05 µM", "setting": "[1]", "value": "> 90", "unit": "%"}]}
{"smiles": "C[C@@H]1O[C@@H](O[C@H]2CC[C@]3(/C=N/NC(=O)CCCC[C@@H]4SC[C@@H]5NC(=O)N[C@@H]54)[C@H]4C[C@@H](O)[C@]5(C)[C@@H](C6=CC(=O)OC6)CC[C@]5(O)[C@@H]4CC[C@]3(O)C2)[C@H](O)[C@H](O)[C@H]1O", "values": [{"measurement": "Activity", "setting": "[2]", "value": "Active"}, {"measurement": "viability at 48 h, 0.05 µM", "setting": "[1]", "value": "> 90", "unit": "%"}]}
{"smiles": "NNC(=O)CCCCCNC(=O)CCCC[C@@H]1SC[C@@H]2NC(=O)N[C@@H]21", "values": [{"measurement": "viability at 48 h, 0.05 µM", "setting": "[1]", "value": "> 90", "unit": "%"}]}
{"smiles": "NNC(=O)COCCOCCNC(=O)CCCC[C@@H]1SC[C@@H]2NC(=O)N[C@@H]21", "values": [{"measurement": "viability at 48 h, 0.05 µM", "setting": "[1]", "value": "> 90", "unit": "%"}]}
{"smiles": "C[C@@H]1O[C@@H](O[C@H]2CC[C@]3(/C=N/NC(=O)CCCCCCCNC(=O)CCCC[C@@H]4SC[C@@H]5NC(=O)N[C@@H]54)[C@H]4C[C@@H](O)[C@]5(C)[C@@H](C6=CC(=O)OC6)CC[C@]5(O)[C@@H]4CC[C@]3(O)C2)[C@H](O)[C@H](O)[C@H]1O", "values": [{"measurement": "Activity", "setting": "[2]", "value": "Active"}, {"measurement": "viability at 48 h, 0.05 µM", "setting": "[1]", "value": "> 90", "unit": "%"}]}
{"smiles": "C[C@H]1O[C@@H](O[C@H]2CC[C@]3(/C=N/NC(=O)COCCOCCOCCNC(=O)CCCC[C@@H]4SC[C@@H]5NC(=O)N[C@@H]54)[C@H]4C[C@@H](O)[C@]5(C)[C@@H](C6=CC(=O)OC6)CC[C@]5(O)[C@@H]4CC[C@]3(O)C2)[C@H](O)[C@H](O)[C@H]1O", "values": [{"measurement": "Activity", "setting": "[2]", "value": "Active"}, {"measurement": "viability at 48 h, 0.05 µM", "setting": "[1]", "value": "> 90", "unit": "%"}]}
{"smiles": "C[C@H]1O[C@@H](O[C@H]2CC[C@]3(/C=N/NC(=O)CCCNC(=O)CCCC[C@@H]4SC[C@@H]5NC(=O)N[C@@H]54)[C@H]4C[C@@H](O)[C@]5(C)[C@@H](C6=CC(=O)OC6)CC[C@]5(O)[C@@H]4CC[C@]3(O)C2)[C@H](O)[C@H](O)[C@H]1O", "values": [{"measurement": "Activity", "setting": "[2]", "value": "Active"}, {"measurement": "viability at 48 h, 0.05 µM", "setting": "[1]", "value": "> 90", "unit": "%"}]}
{"smiles": "C[C@H]1O[C@@H](O[C@H]2CC[C@]3(/C=N/NC(=O)CNC(=O)CCCC[C@@H]4SC[C@@H]5NC(=O)N[C@@H]54)[C@H]4C[C@@H](O)[C@]5(C)[C@@H](C6=CC(=O)OC6)CC[C@]5(O)[C@@H]4CC[C@]3(O)C2)[C@H](O)[C@H](O)[C@H]1O", "values": [{"measurement": "Activity", "setting": "[2]", "value": "Active"}, {"measurement": "viability at 48 h, 0.05 µM", "setting": "[1]", "value": "> 90", "unit": "%"}]}
{"smiles": "C[C@@H]1O[C@@H](O[C@H]2CC[C@]3(/C=N/NC(=O)CCCCCNC(=O)CCCC[C@@H]4SC[C@@H]5NC(=O)N[C@@H]54)[C@H]4C[C@@H](O)[C@]5(C)[C@@H](C6=CC(=O)OC6)CC[C@]5(O)[C@@H]4CC[C@]3(O)C2)[C@H](O)[C@H](O)[C@H]1O", "values": [{"measurement": "Activity", "setting": "[2]", "value": "Active"}, {"measurement": "Activity", "setting": "[3]", "value": "Active"}, {"measurement": "viability at 48 h, 0.05 µM", "setting": "[1]", "value": "> 90", "unit": "%"}]}
{"smiles": "C[C@@H]1O[C@@H](O[C@H]2CC[C@]3(/C=N/NC(=O)COCCOCCOCCNC(=O)CCCC[C@@H]4SC[C@@H]5NC(=O)N[C@@H]54)[C@H]4C[C@@H](O)[C@]5(C)[C@@H](C6=CC(=O)OC6)CC[C@]5(O)[C@@H]4CC[C@]3(O)C2)[C@H](O)[C@H](O)[C@H]1O", "values": [{"measurement": "Activity", "setting": "[2]", "value": "Active"}, {"measurement": "viability at 48 h, 0.05 µM", "setting": "[1]", "value": "> 90", "unit": "%"}]}
{"smiles": "C[C@H]1O[C@@H](O[C@H]2CC[C@]3(C=O)[C@H]4C[C@@H](O)[C@]5(C)[C@@H](C6=CC(=O)OC6)CC[C@]5(O)[C@@H]4CC[C@]3(O)C2)[C@H](O)[C@H](O)[C@H]1O", "values": [{"measurement": "Activity", "setting": "[2]", "value": "Active"}]}
{"smiles": "C[C@@H]1O[C@@H](O[C@H]2CC[C@]3(/C=N/NC(=O)CCCNC(=O)CCCC[C@@H]4SC[C@@H]5NC(=O)N[C@@H]54)[C@H]4C[C@@H](O)[C@]5(C)[C@@H](C6=CC(=O)OC6)CC[C@]5(O)[C@@H]4CC[C@]3(O)C2)[C@H](O)[C@H](O)[C@H]1O", "values": [{"measurement": "Activity", "setting": "[2]", "value": "Active"}, {"measurement": "viability at 48 h, 0.05 µM", "setting": "[1]", "value": "> 90", "unit": "%"}]}
